Source: ChEMBL document CHEMBL3526053, “Species-dependent uptake of glycylsarcosine but not oseltamivir in Pichia pastoris expressing the rat, mouse, and human intestinal peptide transporter PEPT1” (Drug Metab Dispos, 2012)

Experiments:
Format in all cases: ADME
[1] = molecular target: T1, Solute carrier family 15 member 1 (Homo sapiens, UniProt P46059); experiment: Drug uptake in Pichia pastoris GS115 expressing human recombinant PEPT1 at 5 uM after 30s by dual-channel liquid scintillation counting analysis in presence of elacridar relative to control; conditions: 0.5 min
T1 sequence (P46059 whole entry): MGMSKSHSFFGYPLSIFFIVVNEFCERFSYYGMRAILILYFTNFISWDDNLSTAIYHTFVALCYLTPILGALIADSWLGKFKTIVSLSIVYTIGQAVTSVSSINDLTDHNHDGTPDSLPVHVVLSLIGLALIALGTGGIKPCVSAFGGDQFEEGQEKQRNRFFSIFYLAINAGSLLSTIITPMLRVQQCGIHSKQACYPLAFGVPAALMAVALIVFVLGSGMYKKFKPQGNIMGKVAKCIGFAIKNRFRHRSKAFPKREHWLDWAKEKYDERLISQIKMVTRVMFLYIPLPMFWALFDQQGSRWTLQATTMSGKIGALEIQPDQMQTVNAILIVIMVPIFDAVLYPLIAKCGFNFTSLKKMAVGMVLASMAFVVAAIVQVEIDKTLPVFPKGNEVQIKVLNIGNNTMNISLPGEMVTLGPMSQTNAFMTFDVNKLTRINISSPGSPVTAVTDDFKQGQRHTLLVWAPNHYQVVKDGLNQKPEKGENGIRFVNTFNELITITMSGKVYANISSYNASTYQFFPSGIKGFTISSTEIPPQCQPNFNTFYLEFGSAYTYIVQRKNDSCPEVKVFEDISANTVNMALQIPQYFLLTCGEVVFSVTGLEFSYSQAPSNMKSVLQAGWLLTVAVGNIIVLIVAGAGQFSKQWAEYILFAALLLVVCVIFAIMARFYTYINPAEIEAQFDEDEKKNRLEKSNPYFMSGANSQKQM
How it was run: (§1)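 [3H]GlySar 5.0 µM final, 30-s uptake at 24°C in 100 mM potassium phosphate pH 6.5, with or without a potential inhibitor at 10 mM. Cells are methanol-induced transformants. Values are vector-subtracted and expressed as percent of buffer control. Mean ± SE (n=3). ANOVA with Dunnett's test.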

[2] = molecular target: T2, Solute carrier family 15 member 1 (Mus musculus, UniProt Q9JIP7); experiment: Drug uptake in Pichia pastoris GS115 expressing mouse recombinant PEPT1 at 5 uM after 30s by dual-channel liquid scintillation counting analysis in presence of valacyclovir relative to control; conditions: in vivo, 0.5 min; how it was run: as §1
T2 sequence (Q9JIP7 whole entry): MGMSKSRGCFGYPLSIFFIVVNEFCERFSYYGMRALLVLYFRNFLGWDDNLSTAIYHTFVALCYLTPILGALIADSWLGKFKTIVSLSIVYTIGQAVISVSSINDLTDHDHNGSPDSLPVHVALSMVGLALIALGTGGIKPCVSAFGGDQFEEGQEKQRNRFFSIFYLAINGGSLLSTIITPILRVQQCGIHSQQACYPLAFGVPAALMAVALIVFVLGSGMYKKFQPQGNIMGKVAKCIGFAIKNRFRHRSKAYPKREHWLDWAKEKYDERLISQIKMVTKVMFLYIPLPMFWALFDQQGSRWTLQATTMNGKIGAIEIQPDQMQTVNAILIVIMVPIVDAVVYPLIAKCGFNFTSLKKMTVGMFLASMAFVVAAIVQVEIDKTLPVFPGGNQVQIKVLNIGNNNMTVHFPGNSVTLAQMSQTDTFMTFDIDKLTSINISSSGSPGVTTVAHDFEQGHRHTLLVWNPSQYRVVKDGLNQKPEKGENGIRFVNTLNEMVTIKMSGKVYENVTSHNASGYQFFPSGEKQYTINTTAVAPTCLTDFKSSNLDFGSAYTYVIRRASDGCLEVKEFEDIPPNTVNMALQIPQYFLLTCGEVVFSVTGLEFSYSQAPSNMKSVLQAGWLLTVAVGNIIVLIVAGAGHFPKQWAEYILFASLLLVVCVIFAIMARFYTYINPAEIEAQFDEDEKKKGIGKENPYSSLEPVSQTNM

[3] = molecular target: T2, Solute carrier family 15 member 1; experiment: Drug uptake in Pichia pastoris GS115 expressing mouse recombinant PEPT1 at 5 uM after 30s by dual-channel liquid scintillation counting analysis in presence of TEA relative to control; conditions: 0.5 min; how it was run: as §1
[4] = molecular target: T1, Solute carrier family 15 member 1; experiment: Drug uptake in Pichia pastoris GS115 expressing human recombinant PEPT1 at 5 uM after 30s by dual-channel liquid scintillation counting analysis in presence of GlyPro relative to control; conditions: 0.5 min; how it was run: as §1
[5] = molecular target: T3, PEPT1 (Rattus norvegicus, UniProt P51574); experiment: Drug uptake in Pichia pastoris GS115 expressing rat recombinant PEPT1 at 5 uM after 30 mins by dual-channel liquid scintillation counting analysis relative to vector control; conditions: read-out: FC
T3 sequence (P51574 whole entry): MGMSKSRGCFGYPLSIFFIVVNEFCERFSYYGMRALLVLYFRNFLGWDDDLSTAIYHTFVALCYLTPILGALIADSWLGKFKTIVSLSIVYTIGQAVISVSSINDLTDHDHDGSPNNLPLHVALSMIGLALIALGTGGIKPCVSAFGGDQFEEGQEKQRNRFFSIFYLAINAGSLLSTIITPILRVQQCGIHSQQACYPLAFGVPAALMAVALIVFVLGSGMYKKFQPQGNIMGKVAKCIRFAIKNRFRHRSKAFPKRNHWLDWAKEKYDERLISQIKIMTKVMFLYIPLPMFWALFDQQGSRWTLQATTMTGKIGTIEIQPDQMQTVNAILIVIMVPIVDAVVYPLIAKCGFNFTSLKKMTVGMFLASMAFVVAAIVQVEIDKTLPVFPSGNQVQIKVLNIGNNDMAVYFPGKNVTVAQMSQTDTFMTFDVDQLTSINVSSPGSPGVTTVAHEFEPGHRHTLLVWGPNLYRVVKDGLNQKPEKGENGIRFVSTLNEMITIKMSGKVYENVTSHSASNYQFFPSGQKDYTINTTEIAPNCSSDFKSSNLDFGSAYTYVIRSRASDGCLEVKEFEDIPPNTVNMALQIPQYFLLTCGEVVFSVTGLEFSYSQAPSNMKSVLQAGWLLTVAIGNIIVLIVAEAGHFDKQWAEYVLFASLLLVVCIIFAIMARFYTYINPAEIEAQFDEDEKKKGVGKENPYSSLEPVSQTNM
How it was run: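 5.0 µM radiolabelled substrate ([3H]GlySar or [14C]oseltamivir) is incubated 30 min at 24°C with induced transformants in 100 mM potassium phosphate pH 6.5. Cell-associated radioactivity is counted by scintillation after standing 24 h and normalised to OD600. Results are compared with pPIC3.5K vector-alone cells. Mean ± SE (n=6).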

[6] = molecular target: T1, Solute carrier family 15 member 1; experiment: Drug uptake in Pichia pastoris GS115 expressing human recombinant PEPT1 at 5 uM after 30s by dual-channel liquid scintillation counting analysis in presence of acyclovir relative to control; conditions: 0.5 min; how it was run: as §1
[7] = molecular target: T4, Solute carrier family 15 member 1 (Rattus norvegicus, UniProt P51574); experiment: Drug uptake in Pichia pastoris GS115 expressing rat recombinant PEPT1 at 5 uM after 30s by dual-channel liquid scintillation counting analysis in presence of SITS relative to control; conditions: in vivo, 0.5 min; how it was run: as §1
T4 sequence (P51574 whole entry): T3 sequence (P51574 whole entry)

[8] = molecular target: T1, Solute carrier family 15 member 1; experiment: Drug uptake in Pichia pastoris GS115 expressing human recombinant PEPT1 at 5 uM after 30s by dual-channel liquid scintillation counting analysis in presence of cephradine relative to control; conditions: 0.5 min; how it was run: as §1

`[3H]C(C(=O)O)N(C)C(=O)CN` (stereo not drawn) showed a Drug uptake [1] of 100%, a Drug uptake [2] of 4.5% and a Drug uptake [3] of 83.7%. It also gave a Drug uptake [4] of 3.9%, an uptake ratio at 0.5 h, 5 µM [5] of 100 and a Drug uptake [6] of 114%. It also gave a Drug uptake [7] of 107% and a Drug uptake [8] of 23.2%.
